# Activity calls are given as the source filed them. The calls are words filed in the database; no cut-off is given here.
# What was measured:
# HeLa [1] = assay: Induction of mitotic arrest in human HeLa cells harboring Mps1-C604F mutant assessed as decrease in average mitotic time with most mild seggregation errors at 200 nM; format: functional, cell-based
# U2OS [2] = assay: Induction of mitotic arrest in human U2OS cells harboring LAP-Mps1 I598F mutant assessed as maintain in checkpoint-dependent arrest at 100 nM incubated for 16 hrs in the presence of nocodazole; format: functional, cell-based
# In short: (§1)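 About 10 000 cells per 96-well plated on day 0. On day 1, nocodazole (200 ng/ml) plus Cpd-5 at various concentrations added for 16 h. Fixed in 5% formaldehyde, stained for phospho-histone H3-Ser10 and DAPI, up to nine images per well (~3000 cells). Mitotic index = pH3S10-positive/DAPI-positive cells, normalized; three independent experiments.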
# HCT-116 [3] = assay: Antiproliferative activity against human HCT-116 cells harboring Mps1 531M mutant assessed as change in Mps1 expression level by Western blot analysis; format: functional, cell-based
# In short: (§2)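 Lysis in Tris/HCl pH 7.5 with 150 mM NaCl, 1% Triton X-100, DTT, EDTA, phosphatase and protease inhibitors. SDS-PAGE, transfer to nitrocellulose, block in 4% BSA 0.5 h at room temperature, primary antibody (Mps1-NT) overnight at 4 °C, secondary 1:2000 for 1 h, ECL chemiluminescence detection.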
# HCT-116 [4] = assay: Induction of mitotic arrest in human HCT-116 cells harboring Mps1 I531M mutant assessed as mitotic index at 200 to 400 nM incubated for 16 hrs in the presence of nocodazole; format: functional, cell-based; conditions: dose 200-400 nM; in short: as §1
# HeLa [5] = assay: Induction of mitotic arrest in human HeLa cells assessed as depletion in KNL1 phosphorylation at 50 to 100 nM by immunostaining method; format: functional, cell-based; conditions: dose 50-100 nM
# In short: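 HeLa cells given DMSO, 50 or 100 nM Cpd-5, immunostained for phospho-KNL1 (MELT13/17) and CREST, DNA with DAPI. Kinetochore ph-KNL1/CREST fluorescence intensity ratios from 200 kinetochores per condition.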
# HCT-116 [6] = assay: Antiproliferative activity against human HCT-116 cells harboring Mps1 C604Y-B mutant assessed as change in Mps1 expression level by Western blot analysis; format: functional, cell-based; in short: as §2
# Homo sapiens [7] = organism: Homo sapiens; assay: Inhibition of recombinant Mps1 531M mutant (unknown origin) assessed as KNL1 phosphorylation level incubated for 10 min by Western blot analysis
# HeLa [8] = assay: Induction of mitotic arrest in human HeLa cells harboring Mps1-C604F mutant assessed as […] in average mitotic time with severe seggregation at 400 nM relative to control; format: functional
# U2OS [9] = assay: Induction of mitotic arrest in human U2OS cells harboring LAP-Mps1 S611R mutant assessed as maintain in checkpoint-dependent arrest at 100 nM incubated for 16 hrs in the presence of nocodazole; format: functional, cell-based; in short: as §1
# HCT-116 [10] = assay: Induction of mitotic arrest in human HCT-116 cells harboring Mps1 C604Y mutant assessed as mitotic index at 200 to 400 nM incubated for 16 hrs in the presence of nocodazole; format: functional, cell-based; conditions: dose 200-400 nM; in short: as §1
# HeLa [11] = assay: Inhibition of colony formation in human HeLa cells harboring Mps1 C604Y mutant at 80 nM incubated for 14 days in the presence of oligonucleotide and Cas9/gRNA by crystal violet staining based colony formation assay; format: functional, cell-based; conditions: time 14.0 day
# In short: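 HeLa (1 × 10^6) transfected with mock, a 100-bp repair oligonucleotide alone, or oligonucleotide plus pX330 Cas9/Mps1-targeting gRNA. Selected with 80 nM Cpd-5 for 14 days in 10-cm plates, then stained with crystal violet.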
# Homo sapiens [12] = organism: Homo sapiens; assay: Inhibition of recombinant Mps1 C604Y mutant (unknown origin) assessed as KNL1 phosphorylation level incubated for 10 min by Western blot analysis
# U2OS [13] = assay: Induction of mitotic arrest in human U2OS cells harboring LAP-Mps1 531M mutant assessed as maintain in checkpoint-dependent arrest at 100 nM incubated for 16 hrs in the presence of nocodazole; format: functional, cell-based; in short: as §1
# HCT-116 [14] = assay: Induction of mitotic arrest in human HCT-116 cells assessed as decrease in mitotic index at 30 nM incubated for 16 hrs; format: functional; design: scale not given: the % may be the effect or the level left; in short: as §1
# HeLa [15] = assay: Inhibition of colony formation in human HeLa cells harboring Mps1 I598F mutant assessed as cell survival at 60 nM incubated for 14 days by crystal violet staining based colony formation assay; format: functional; conditions: time 14.0 day
# In short: (§3)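 About 500–600 cells per 6-well plated on day 0, Cpd-5 added day 1 at 60 nM, colonies grown to day 14. Fixed 10 min in 96% methanol, stained with 0.1% crystal violet, scanned and analysed. Parental and drug-selected clones tested side by side.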
# HeLa [16] = assay: Induction of mitotic arrest in human HeLa cells expressing histone H2B-YFP assessed as initiating anaphase at 50 to 100 nM incubated for 16 hrs and measured within 15 min after nuclear envelope breakdown by time-lapse microscopy relative to control; format: functional; conditions: dose 50-100 nM, time 975 min, 16.25 h
# In short: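 Live imaging of HeLa H2B-YFP cells in L-15 medium at 37 °C after DMSO or 50/100 nM Cpd-5, no nocodazole. Time from nuclear envelope breakdown to anaphase onset recorded for 50 cells per condition; cumulative anaphase-onset percentage and mean mitotic duration.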
# DLD-1 [17] = assay: Antiproliferative activity against human DLD-1 cells harboring Mps1 S611R mutant assessed as change in Mps1 expression level by Western blot analysis; format: functional, cell-based; in short: as §2
# HCT-116 [18] = assay: cells; format: functional, cell-based; conditions: Homo sapiens, HCT-116, 120 h
# Homo sapiens [19] = organism: Homo sapiens; assay: Inhibition of recombinant Mps1 I598F mutant (unknown origin) assessed as KNL1 phosphorylation level incubated for 10 min by Western blot analysis
# DLD-1 [20] = assay: Inhibition of colony formation in human DLD-1 cells harboring Mps1 S611R mutant assessed as cell survival at 60 nM incubated for 14 days by crystal violet staining based colony formation assay; format: functional; conditions: time 14.0 day; in short: as §3
# HCT-116 [21] = assay: Inhibition of colony formation in human HCT-116 cells harboring Mps1 C604Y-A mutant assessed as cell survival at 60 nM incubated for 14 days by crystal violet staining based colony formation assay; format: functional; conditions: time 14.0 day; in short: as §3
# DLD-1 [22] = assay: Induction of mitotic arrest in human DLD-1 cells harboring Mps1 S611R mutant assessed as mitotic index at 200 to 400 nM incubated for 16 hrs in the presence of nocodazole; format: functional, cell-based; conditions: dose 200-400 nM; in short: as §1
# HeLa [23] = assay: Induction of mitotic arrest in human HeLa cells assessed as decrease in average mitotic time with severe seggregation errors at 100 nM relative to control; design: scale not given: the % may be the effect or the level left
# DLD-1 [24] = assay: Induction of mitotic arrest in human DLD-1 cells assessed as decrease in mitotic index at 30 nM incubated for 16 hrs; format: functional; design: scale not given: the % may be the effect or the level left; in short: as §1
# U2OS [25] = assay: Inhibition of colony formation in human U2OS cells harboring wild-type LAP-Mps1 assessed as cell survival incubated for 5 days by crystal violet staining based colony formation assay; format: functional; conditions: 120 h
# In short: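 Cells seeded at ~1500 per 96-well on day 0; inhibitor added on day 1 over a concentration range. On day 6, fixed 10 min in 96% methanol, stained with 0.1% crystal violet, scanned and quantified. Survival relative to untreated; IC50 from dose–response curves; mean of three independent experiments. Culture in DMEM with 6% FCS.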
# HeLa [26] = assay: Induction of mitotic arrest in human HeLa cells harboring Mps1 C604F mutant assessed as initiating anaphase at 200 nM and measured after nuclear envelope breakdown; format: functional, cell-based
smiles,measurement,setting,value
CCc1cccc(CC)c1NC(=O)c1nn(C)c2c1CCc1cnc(Nc3ccc(N4CCN(C)CC4)cc3OC)nc1-2,Activity,HeLa [1],Active
same,Activity,U2OS [2],Active
same,Activity,HCT-116 [3],inactive
same,Activity,HCT-116 [4],Active
same,Activity,HeLa [5],Active
same,Activity,HCT-116 [6],inactive
same,inhibition,Homo sapiens [7],Active
same,Activity,HeLa [8],100%
same,Activity,U2OS [9],Active
same,Activity,HCT-116 [10],Active
same,Activity,HeLa [11],Active
same,inhibition,Homo sapiens [12],Active
same,Activity,U2OS [13],Active
same,Activity,HCT-116 [14],60%
same,inhibition,HeLa [15],Active
same,Activity,HeLa [16],100%
same,Activity,DLD-1 [17],inactive
same,IC50,HCT-116 [18],20.1 nM
same,inhibition,Homo sapiens [19],Active
same,inhibition,DLD-1 [20],Active
same,inhibition,HCT-116 [21],Active
same,Activity,DLD-1 [22],Active
same,Activity,HeLa [23],100%
same,Activity,DLD-1 [24],70%
same,IC50,U2OS [25],33.2 nM
same,Activity,HeLa [26],inactive

# — ChEMBL document CHEMBL5647693, “Molecular basis underlying resistance to Mps1/TTK inhibitors” (Oncogene, 2016)
